Here are results for 7 compounds from PubChem BioAssay.

The term inhibition denotes the change of the read-out against control, counted positive when it falls.

The nature of experiment [1]: inhibitors of TNFa-induced NFkB p65 translocation, primary screen, imaging, HUVEC, MLSMR starter and 10KST1 sets (AID 438;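 active = inhibition above 20% together with a positive visual image hit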;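 note: compound added about 3h40 before a 20 min TNFalpha stimulation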;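 for inhibition: signal is the nuclear over cytoplasmic p65 intensity ratio per well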). The note with it: HUVEC TNFa-induced p65 nuclear translocation; cell count: measured here: nuclei count (cytotoxicity indicator), at 2.08 µM; inhibition: at 2 µM, stronger effect = higher value, 0% TNFa-plus-vehicle, 100% no-TNFa wells.
Experiment [2] is described as follows: endothelial E-selectin expression blockers – imaging, HUVEC, immunofluorescence, MLSMR starter and 10KST1 sets, primary screen (AID 487;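 active = visually confirmed hit in the image check and inhibition above 20%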;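 for inhibition: signal is fraction of cell area covered by stained E-selectin grains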;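 for nuclei count: 100% = median nuclei count of all wells on the same plate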). The note with it: HUVEC TNFalpha-induced E-selectin immunofluorescence imaging, at 2 µM; inhibition: stronger effect = higher value; nuclei count: measured here: cell number, toxicity.
Experiment [3] in a line: Primary imaging screen for DUSP6 inhibitors that restore phospho-Erk in transfected HeLa cells, chemical complementation (AID 609).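 For inhibition: phospho-Erk level distribution per well compared with pooled transfected vehicle control wells.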 The conditions noted are these: HeLa MKP-3 transfected, phospho-Erk imaging KS statistic, at 10 µM, cells stimulated with TPA for 15 min.
The target of experiment [4] is Dual specificity protein phosphatase 6 (Homo sapiens) (UniProt Q16828). The experiment is described as above. The note with it: HeLa MKP-3 transfected, phospho-Erk imaging KS statistic; at 10 µM; stronger effect = higher value; cells stimulated with TPA for 15 min.
For experiment [5], the target named is Voltage-gated potassium channel subunit beta-2 (Rattus norvegicus) (UniProt P62483). Briefly: inhibitors of rat Kvbeta2 reductase activity – biochemical, NADPH fluorescence, primary screen (AID 622;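 active = fluorescence slope higher than the sample average by over 3 SD, cut at about -0.22 in these data, passing the limit was not always enough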;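 note: slope of raw intensity against log time taken from 70 to 1610 s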). The conditions noted are these: recombinant KvBeta, 4-cyanobenzaldehyde reduction, at 10 µM, stronger effect = higher value.
The target is the same in experiment [6]. Nature of the experiment: enhancers of rat Kvbeta2 NADPH turnover – biochemical, NADPH fluorescence, primary screen (AID 623;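 active = NADPH fluorescence slope more negative than the mean of all samples by about 3 SD, 99.7% confidence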;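 note: fluorescence intensity change per second fitted from 20 to 320 s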). The note with it: Recombinant KvBeta, NADPH fluorescence decrease slope, 10 min; at 10 µM; stronger effect = lower value.
The target of experiment [7] is Alpha-2C adrenergic receptor (Homo sapiens) (UniProt P18825). Nature of the experiment: compounds altering alpha2C-coupled GIRK flux – cell-based, HEK293 alpha2C/GIRK1/2, thallium flux, primary screen (AID 624;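 active = fluorescence slope after compound addition differing from the mean of all screened samples at 99.7% confidence, in either direction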;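 note: slope of fluorescence ratio to pre-addition baseline per second over 15 to 24 s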). The conditions noted are these: thallium flux BTC fluorescence, at 10 µM, actives lie on both sides.
Experiment [8] is described as follows: inhibitors of larval lipid processing in zebrafish, primary screen, whole organism, PED6 fluorescence, gall bladder and intestine (AID 686;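 active = a full or partial loss of lipid-probe fluorescence in the fish gall bladder, intestine or both, judged by eye; inactive = no fluorescence loss, or compound toxic to the fish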;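 note: larvae 5 to 7 days old with five fish per well; signal comes from phospholipase A2 cleavage of quenched PED6 carried via bile; overnight exposure to compound and PED6 before scoring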). The conditions noted are these: Zebrafish larvae PED6 lipid processing, fluorescence scoring; screened at 20 µM (by protocol). In a few lines:
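System: live zebrafish larvae aged 5-7 days, whole organism; measure: graded gall bladder and intestinal fluorescence inhibition per well; incubation: overnight exposure; reagent: ingested quenched lipid PED6 at 100 nM; signal: By-eye fluorescence microscopy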

Experiment [9] in a line: loss of swimming-algae plug formation – whole organism, Chlamydomonas reinhardtii, WT vs cilia-less mutant, absorbance, 96-well, primary screen (AID 463189;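 active = inhibition at or above 50% relative to wild type and mutant plate controls; inactive = inhibition below 50%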;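 note: 0% = wild type cc124 cells in DMSO and 100% = ciliumless bld1 mutant cells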). The note with it: Chlamydomonas reinhardtii gravitaxis, OD600 absorbance, 2 days; at 10 µM; stronger effect = higher value.
[10] abbreviates: measured here: cell density z-score.
[11] abbreviates: measured here: nuclear c-Myc green intensity z-score.
The mark [12] stands for this setting: measured here: nuclear pErk red intensity z-score, stronger effect = higher value.

Active and inactive are the calls of the source.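 Rule for the calls, unless noted: active = compounds giving at least 50% inhibition in the cell-based MKP-3 phosphatase rescue imaging test; inactive = the rest.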

Voltage-gated potassium channel subunit beta-2 (Rattus norvegicus), sequence (P62483 whole entry, looked up): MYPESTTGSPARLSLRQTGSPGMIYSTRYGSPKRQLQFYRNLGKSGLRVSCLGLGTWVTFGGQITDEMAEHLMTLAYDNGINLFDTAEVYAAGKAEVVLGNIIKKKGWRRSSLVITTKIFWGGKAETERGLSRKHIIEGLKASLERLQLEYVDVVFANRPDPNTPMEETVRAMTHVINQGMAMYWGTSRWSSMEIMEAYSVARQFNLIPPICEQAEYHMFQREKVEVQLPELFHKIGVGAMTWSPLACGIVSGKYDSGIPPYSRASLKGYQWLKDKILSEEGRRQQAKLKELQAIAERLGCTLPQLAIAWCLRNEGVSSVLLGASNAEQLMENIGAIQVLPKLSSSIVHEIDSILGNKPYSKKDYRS
Alpha-2C adrenergic receptor (Homo sapiens), sequence (P18825 whole entry, looked up): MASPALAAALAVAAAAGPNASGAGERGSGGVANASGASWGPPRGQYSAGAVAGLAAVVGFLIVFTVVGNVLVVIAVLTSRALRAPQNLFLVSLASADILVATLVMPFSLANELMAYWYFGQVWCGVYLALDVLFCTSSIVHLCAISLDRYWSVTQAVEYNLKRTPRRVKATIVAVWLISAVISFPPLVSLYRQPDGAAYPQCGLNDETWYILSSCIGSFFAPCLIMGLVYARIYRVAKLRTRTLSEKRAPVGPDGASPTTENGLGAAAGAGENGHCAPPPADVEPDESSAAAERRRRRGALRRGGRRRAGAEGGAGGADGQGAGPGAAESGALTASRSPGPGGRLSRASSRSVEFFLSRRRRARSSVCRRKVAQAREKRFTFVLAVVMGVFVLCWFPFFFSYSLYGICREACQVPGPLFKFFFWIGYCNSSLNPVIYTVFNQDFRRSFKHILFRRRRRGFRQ
Dual specificity protein phosphatase 6 (Homo sapiens), sequence (Q16828 whole entry, looked up): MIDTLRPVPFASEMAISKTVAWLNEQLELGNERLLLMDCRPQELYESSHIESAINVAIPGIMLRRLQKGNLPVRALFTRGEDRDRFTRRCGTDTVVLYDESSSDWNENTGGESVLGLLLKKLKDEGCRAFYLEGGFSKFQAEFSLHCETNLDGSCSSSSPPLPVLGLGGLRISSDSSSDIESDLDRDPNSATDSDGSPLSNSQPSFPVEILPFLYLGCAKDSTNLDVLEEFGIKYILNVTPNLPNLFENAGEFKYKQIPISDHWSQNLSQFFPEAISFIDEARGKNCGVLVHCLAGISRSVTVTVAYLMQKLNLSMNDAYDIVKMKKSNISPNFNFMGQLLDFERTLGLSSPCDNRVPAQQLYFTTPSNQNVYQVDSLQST

Regarding `Cc1nc(NCCN)c(C#N)c2c1COC(C)(C)C2`, the cell count in experiment [1] was 666. Also, the inhibition in experiment [1] was -1.2% (inactive); in experiment [2] it was -117% (inactive); in experiment [4], 1.75% (inactive); in [9], 1.63% (inactive). The nuclei count in [2] stood at 165%. In addition, the z-score in [3] (setting [10]) was -0.432; in [3] (setting [11]), -0.111; in experiment [3] (setting [12]), -0.818. Besides, the fluorescence slope in experiment [5] is -0.506 (inactive). Further, in experiment [6], the NADPH fluorescence slope is -1.4e-06 (inactive). The slope in experiment [7] is 0.00551 (inactive). For the same compound, in experiment [8], the compound was classed as inactive.
For `COc1cccc(/C=C2/CN(C)CC3=C2OC(N)=C(C#N)C3c2cccc(OC)c2)c1` (stereo unspecified), the cell count in [1] was 562. Moreover, the inhibition in experiment [1] was -0.3% (inactive); in experiment [2], -91.1% (inactive); in experiment [4], -1.12% (inactive); in [9], 3.47% (inactive). The same compound showed a nuclei count in [2] of 190%. Besides, the z-score in [3] (setting [10]) was 1.7; in [3] (setting [11]), -1.04; in [3] (setting [12]), -1.64. Besides, the fluorescence slope in [5] is -0.289 (inactive). Also, in experiment [6], the NADPH fluorescence slope is 4.6e-07 (inactive). Also, the slope in experiment [7] is 0.00546 (inactive). In experiment [8], the compound was called inactive.
As to `COc1ccc(-c2nn3c(COc4ccccc4)nnc3s2)cc1OC`, the cell count in experiment [1] worked out at 597. The inhibition in experiment [1] was -0.7% (inactive); in [2], 33.6% (inactive); in experiment [4], -0.674% (inactive); in [9], -1.36% (inactive). The nuclei count in experiment [2] stood at 96.3%. Also, the z-score in experiment [3] (setting [10]) is 1.18; in experiment [3] (setting [11]), -0.256; in experiment [3] (setting [12]), -1. In [5], the fluorescence slope was -0.395 (inactive). In addition, the NADPH fluorescence slope in experiment [6] is -6e-05 (inactive). The slope in [7] was 0.00544 (inactive). Further, the compound was called inactive in [8].
In the case of `C/C(=N\O)c1ccc2[nH]ccc2c1`, the cell count in [1] came out at 578. The inhibition in [1] is 0.2% (inactive); in experiment [2], 45.4% (inactive); in experiment [4], -7.01% (inactive); in experiment [9] it was -2.54% (inactive). For the same compound, in experiment [2], the nuclei count was found to be 161%. For the same compound, the z-score in experiment [3] (setting [10]) was 0.0779; in experiment [3] (setting [11]), 0.348; in experiment [3] (setting [12]), -0.861. Moreover, the fluorescence slope in experiment [5] is -0.341 (inactive). The NADPH fluorescence slope in experiment [6] is -3.6e-05 (inactive). In addition, the slope in experiment [7] was 0.00435 (inactive). For the same compound, the result in experiment [8] was inactive.
With `c1coc(-c2nnc3sc(-c4cccs4)nn23)c1`, the cell count in [1] is 471. The inhibition in [1] is 2.8% (inactive); in [2], -41.9% (inactive); in experiment [4], -13.3% (inactive); in [9] it was 3.53% (inactive). The same compound yielded a nuclei count in experiment [2] of 132%. Further, the values for the z-score in [3] (setting [10]), in [3] (setting [11]) and in experiment [3] (setting [12]) were -1.75, 0.838 and 2.17, respectively. Besides, the fluorescence slope in experiment [5] was -0.459 (inactive). Moreover, the NADPH fluorescence slope in experiment [6] was 9.9e-06 (inactive). Moreover, in experiment [7], the slope is 0.00352 (inactive). Moreover, the outcome in experiment [8] is “active; weak signal in gallbladder and intestine”.
`COc1ccc(C(C)=O)cc1CSCCC(=O)O`: the cell count in experiment [1] was found to be 513. Further, the inhibition in [1] is -1.6% (inactive); in [2], -82.1% (inactive); in experiment [4], -5.26% (inactive); in experiment [9] it was 0.764% (inactive). This compound also gave a nuclei count in [2] of 175%. For the same compound, the z-score was 1.45 in [3] (setting [10]), -1.72 in experiment [3] (setting [11]) and -4.2 in [3] (setting [12]). Further, the fluorescence slope in experiment [5] was -0.349 (inactive). Also, the NADPH fluorescence slope in [6] was 1.8e-05 (inactive). Also, the slope in [7] is 0.00434 (inactive). Further, the compound was classed as inactive in experiment [8].
Regarding `CC/C(C)=C1\SC(N2CCN(C(C)=O)CC2)=NC1=O`, the cell count in experiment [1] was found to be 475. Besides, the inhibition in [1] was -8.5% (inactive); in [2], -322% (inactive); in experiment [4], 4.37% (inactive); in experiment [9], -1.03% (inactive). This compound showed a nuclei count in [2] of 208%. For the same compound, the results for the z-score in experiment [3] (setting [10]), in [3] (setting [11]) and in experiment [3] (setting [12]) were -0.503, -0.13 and 0.531, respectively. Further, the fluorescence slope in experiment [5] is -0.377 (inactive). Also, the NADPH fluorescence slope in experiment [6] is -3.8e-06 (inactive). In addition, in experiment [7], the slope is 0.00493 (inactive). Also, the compound was called inactive in experiment [8].
